Screens from PubChem.
GPR7 antagonist = human neuropeptides B/W receptor 1 antagonism. inhibition, % at 4.4 µM. 1.1% of 290,000 active. P48145. GPR7-expressing cells, fluorescence antagonist assay; in the data active = inhibition above about 16%, passing the limit was not always enough;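 also: cells stimulated with the agonist NPW; 0% = agonist with vehicle and 100% = vehicle without agonist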
OX1R antag-1 = blocks the human orexin 1 receptor | CHO/OX1R cells, Fluo-8 calcium fluorescence, orexin A | inhibition, % at 5 µM | 0.43% of 330,000 active;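 active = inhibition above its plate's threshold, mean inhibition of all tested compounds on the plate plus 3 SD, cut at about 37% in these data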;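 also: 0% = orexin A challenge wells and 100% = SB-334867-A antagonist wells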
Target sequence (O43613 whole entry, looked up): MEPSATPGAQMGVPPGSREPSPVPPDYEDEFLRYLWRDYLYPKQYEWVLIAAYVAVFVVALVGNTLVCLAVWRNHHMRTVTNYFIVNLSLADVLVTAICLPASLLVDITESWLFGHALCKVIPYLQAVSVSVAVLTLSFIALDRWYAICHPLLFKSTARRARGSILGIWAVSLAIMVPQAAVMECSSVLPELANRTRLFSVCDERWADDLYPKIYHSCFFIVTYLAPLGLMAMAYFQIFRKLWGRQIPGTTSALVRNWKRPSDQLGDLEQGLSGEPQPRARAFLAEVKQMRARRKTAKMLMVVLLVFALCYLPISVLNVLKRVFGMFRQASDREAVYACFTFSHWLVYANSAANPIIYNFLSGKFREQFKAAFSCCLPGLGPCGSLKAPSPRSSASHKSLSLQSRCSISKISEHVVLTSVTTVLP
OX1R antag-2 = OX1R (human) antagonism; OX1R-expressing cells, FRET antagonist read-out; inhibition, % at 6.6 µM; 1.8% of 330,000 active; AID 485270; in the data active = inhibition mostly above about 38%, no sharp cut-off; inactive = mostly below about 40%;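 also: 0% = agonist challenge alone and 100% = reference antagonist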
GalR3 antagonist = human GalR3 antagonism; O60755; inhibition, % at 3 µM; HEK293 GalR3-CNG cAMP membrane potential fluorescence; galR3 body fused to GalR1 C-terminus; 0.44% of 360,000 active;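 active = inhibition above the screen-wide average plus 3 SD, cut at about 13% in these data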;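 also: forskolin and galanin both at EC90 stimulate the cells; cAMP rise reported by CNG channel membrane potential dye signal; 0% = forskolin plus galanin with DMSO and 100% = forskolin alone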
CHO parental Ca = counter-screen for OX1R antagonists: effect in parental CHO cells. parental CHO-K1, ATP-induced calcium, Fluo-8 fluorescence. inhibition, % at 5.6 µM. 0.63% of 330,000 active. AID 463079;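 active = inhibition above that plate's mean sample inhibition plus 3 SD, cut at about 26% in these data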;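 also: 0% = ATP-challenged DMSO wells and 100% = DMSO wells without ATP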
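Material: parental CHO cells / Compound: single nominal dose of 5.6 µM per compound / Signal: Fluo-8 fluorescence / Replicates: singlicate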
An asterisk follows results filed as active; · = not tested or not shown. In the library only some 3.1% were active in any assay of this set; here they are far more common.

SMILES | GPR7 antagonist | OX1R antag-1 | OX1R antag-2 | GalR3 antagonist | CHO parental Ca
COC(=O)c1cc2c(=O)n3ccccc3nc2n(C(C)C)c1=N | 2 | · | · | · | ·
CC1CCCC(C)N1C(=O)c1ccc2c(c1)S(=O)(=O)c1ccccc1C2=O (stereo not given) | -2 | -22 | 42* | -7 | -15
CC(=O)N1CCN(c2ccc(N3CCN(Cc4ccccc4)[C@@H](C)C3)c(C)c2)[C@H](C)C1 | · | · | · | -7 | ·
O=C1C(=O)c2c(C(=O)c3ccccc3)coc2-c2ccccc21 | -7 | -1 | 53* | -9 | -22
NC1(N2SC(S)=C3CCCC=C32)CCCCC1 | · | · | · | -6 | ·
CCn1c2ccccc2c2cc(NC(=O)CSc3nnc(-c4ccc(OC)cc4)n3N)ccc21 | 9 | -8 | 50* | 0 | -16
C=C1N(C)c2cc([N+](=O)[O-])c(N)cc2C1(C)C | -7 | -22 | 56* | -5 | -8
CCc1cccc(NC(=O)C2CCCN(S(=O)(=O)c3cccs3)C2)c1 (stereo not given) | 4 | 6 | 52* | -11 | -25
COC(=O)C1=C(C)N(C)C(=NCC2CC2)NC1CCc1ccccc1 (stereo not given) | · | · | · | -8 | ·
O=C(/C=C/c1ccc(Br)cc1)c1ccco1 | 22* | -7 | 4 | 6 | -11
O=C(NCc1ccco1)c1ccc([N+](=O)[O-])o1 | -7 | -8 | 71* | 2 | 18
CC(=O)OC1CCC2C3CCc4cc(OP(=O)(N5CC5)N5CC5)ccc4C3CCC12C (stereo not given) | · | · | · | -2 | ·
COC(=O)[C@]12C[C@H](CC(=O)N3CCC(c4ccccc4)CC3)C(=O)N(Cc3ccccc3)C1=C[C@H](C(C)(C)C)O[C@@H]2C | · | · | · | -1 | ·
CCN(CC)c1ccc([N+](=O)[O-])cc1C(=O)N1CCOCC1 | -3 | -6 | 65 | -4 | 1
CC(C)Oc1ccc(S(=O)(=O)N2CCCCC2)cc1NC(=O)C1CSC2(C)CCC(=O)N12 (stereo not given) | · | -21 | 31 | -5 | -23
C=CCOc1ccccc1CN(CCc1ccccc1)C(=O)c1cccc(S(C)(=O)=O)c1 | 5 | -32 | 16 | -9 | -18
CC(C)c1ccc(-n2c(-c3ccccc3)c[n+]3c2CCc2ccccc2-3)cc1 | 68* | · | · | -2 | ·
O=C(c1cccs1)N1CCN(c2ccc([N+](=O)[O-])cc2F)CC1 | 5 | -17 | 22 | -6 | -7
CCOC(=O)/C(=C\c1ccc([N+](=O)[O-])o1)NC(=O)c1ccccc1 | -12 | -27 | 43* | · | -17
CN(C)n1cccc1/C=C(\C#N)S(=O)(=O)c1ccc(Cl)cc1 | -22 | 63* | 25 | -8 | 65*
COc1ccc(-c2ccc3c(c2)[C@@H]2C[C@H](N(C)C(=O)C(C)(C)C)[C@H]([C@H](C)O)C(=O)N2CC3)cc1 | · | · | · | 2 | ·
COc1ccc(NC(=O)CN(C)C(=O)C(Sc2ccccc2)c2ccccc2)cc1 (stereo not given) | · | -14 | 18 | -4 | -14
CC1=C(C)C(O)N(Cc2ccccc2)C1=O (stereo not given) | -9 | -7 | 6 | -7 | 2
O=C(NCCc1ccc(Cl)cc1)c1ccc(CNc2c(N3CCOCC3)c(=O)c2=O)cc1 | -5 | -17 | 13 | -3 | -1
CCc1cccc(C)c1NC(=O)CCNC(=O)c1cccc(C)c1 | -10 | -17 | 20 | -10 | -10
SMILES | GPR7 antagonist | OX1R antag-1 | OX1R antag-2 | GalR3 antagonist | CHO parental Ca
COc1ccc(/C=N/Nc2ccc([N+](=O)[O-])cc2)cc1Cn1cc([N+](=O)[O-])cn1 | 6 | -2 | 35 | 1 | -10
COc1ccc(CNC(=O)c2cc(-c3ccncc3)nc3c(C)cc(C)cc23)cc1OC | -4 | -8 | 48* | 3 | -19
CCCCNc1c(-c2ccc(SC(C)CC)c(OC)c2)nc2ccc(C)cn12 (stereo not given) | · | 42 | 68* | -3 | 44*
N#C/C(=C/c1ccc(N2CCCCC2)o1)C(=O)Nc1ccc(Cl)cc1 | 10 | 99* | 19 | -5 | 77*
Cc1cc(Oc2ccc3ccccc3c2)nc(SCC(=O)c2ccccc2)n1 | 32* | -23 | 33 | -8 | -4
Cc1ccccc1Sc1ccc([N+](=O)[O-])cn1 | · | 8 | 7 | -3 | 1
COc1ccc(C2CC(=O)C(c3ccccc3)=CN2Cc2ccccc2)cc1 (stereo not given) | · | · | · | -7 | ·
O=C(CCCSc1ccccc1)Nc1ccc(Cl)c(S(=O)(=O)N2CCOCC2)c1 | · | 35 | 32* | -5 | 10
O=S(=O)(C=C(c1ccccc1)c1ccccc1)c1ccccc1 | -8 | 43* | 42 | -5 | 48*
O=C1/C(=C/c2cccc(Br)c2)SC(=S)N1CCC(=O)N(CCO)c1ccccc1 | -16 | -19 | 0 | -11 | 39*
CSc1ccc(NC(=O)N2CCC(C(=O)c3ccc(F)cc3)CC2)cc1 | 7 | -22 | 25 | -8 | -12
COc1ccc2c(c1)Cc1sc(NC(=O)c3cccs3)nc1-2 | -7 | -5 | 68* | -5 | -21
O=C(OCC(=O)N1CCCCC1)c1ccc2c(c1)C(=O)N(Cc1ccco1)C2=O | · | -7 | 33* | -4 | -16
O=C(CCC1CCCC1)NNC(=O)c1cccc(Cl)c1 | -5 | -40 | 11 | 1 | -13
CCCCNc1c(-c2ccc(OC)c(Sc3ccc(OC)cc3)c2)nc2cnccn12 | · | 0 | 14 | -4 | -27
Cc1c(C(=O)NN)nn(-c2ccc(Cl)cc2)c(=O)c1C#N | -5 | -4 | 32 | 1 | -4
Cc1cccc(NC(=S)NNc2ncc(C(F)(F)F)cc2Cl)c1 | 4 | -11 | 2 | 0 | 2
COC(=O)c1c(C)nc2nonc2c1N | -9 | -4 | 65* | -2 | 5
O=C(CC1CC2CCC1C2)NCCc1ccc(Cl)cc1 (stereo not given) | -5 | -19 | 14 | -10 | -4
CO[C@H]1CN(C)C(=O)c2ccc(NC(=O)C3CCC3)cc2OC[C@H](C)N(CC2CCCCC2)C[C@@H]1C | · | · | · | -2 | ·
CNc1nc(N/N=C/c2cc3c(cc2[N+](=O)[O-])OCO3)nc(Nc2ccccc2)n1 | -12 | -13 | 44* | -5 | -24
O=C(NC(=S)Nc1ccccn1)c1ccc([N+](=O)[O-])cc1 | -3 | 2 | 27 | 5 | -7
Cc1cc(Br)ccc1NC(=O)CNC(=O)CN1C(=O)NC2(CCCCCC2)C1=O | -4 | -12 | 38 | -5 | -23
COc1ccccc1NC(=O)C1CCN(S(=O)(=O)c2ccc3c(c2)NC(=O)C(C)S3)CC1 (stereo not given) | 2 | -21 | 13 | -6 | -5
COc1ccc(C2/C=C\CN(S(=O)(=O)c3ccc(C)cc3)CC(=O)N2Cc2cccc(F)c2)cc1 (stereo not given) | · | 44 | 50* | -5 | -14
CCCOc1ccccc1NC(=O)/C=C/c1ccc(OC)c(S(=O)(=O)N2CCOCC2)c1 | · | · | · | -1 | ·
